Columns and labels:
[1] = Inhibition of beta-hematin formation assessed as Ferriprotoporphyrin IX biomineralisation at 1 mg/ml after 24 hrs; format: functional
Method in brief: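 Hemin chloride (0.5 mg/ml in DMSO) mixed with 0.5 M sodium acetate buffer pH 4.4 and drug or solvent control, incubated 37 °C for 24 h. Pellet washed with DMSO to remove unreacted hemin, dissolved in 0.1 N NaOH, absorbance read at 405 nm; percent inhibition relative to control. Highest concentration tested 1 mg/ml.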

[2] = test system: Nucleic Acid; assay: Binding affinity to calf thymus DNA assessed as melting temperature; format: nucleic-acid assay; conditions: Bos taurus
Method in brief: (§1)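 CT DNA (151 μM NP) was heated with or without compound at a 5:1 DNA:drug ratio in 40% DMSO/TE buffer pH 7.4 with 0.5 mM NaCl. Absorbance at 260 nm was followed with a 0.5 °C/min ramp to obtain Tm.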

[3] = test system: Coxsackievirus B4; assay: Antiviral activity against Coxsackie virus B4 infected in african green monkey Vero cells assessed as inhibition of virus-induced cytopathogenicity after 4 days; format: functional, organism-based; conditions: Enterovirus B, 96 h
Method in brief: (§2)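 Confluent HEL, Vero or HeLa monolayers were inoculated with 100 CCID50 of virus in the presence of varying concentrations of compound. Cytopathicity was scored when it reached completion in untreated, virus-infected control cultures.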

[4] = Cytotoxicity against cat CRFK cells assessed as cell viability by colorimetric formazan-based MTS assay; parameters: species or system Felis catus; conditions: crfk
[5] = test system: Influenza B virus; assay: Antiviral activity against Influenza B virus infected in MDCK cells assessed as reduction visual scoring of virus-induced cytopathogenicity after 4 days; format: functional, organism-based; conditions: 96 h
Method in brief: (§3)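 MDCK monolayers infected with 100 CCID50 of influenza A (H1N1 or H3N2) or influenza B, with varying compound concentrations. Cytopathicity read when untreated infected controls reached complete CPE.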

[6] = test system: Plasmodium falciparum; assay: Antiplasmodial activity chloroquine-resistant Plasmodium falciparum K1 infected in human A+ erythrocytes assessed as inhibition of [3H]-hypoxanthine incorporation after 24 hrs by scintillation counting; format: functional, organism-based
[7] = test system: Influenza A virus; assay: Antiviral activity against Influenza A virus H1N1 infected in MDCK cells assessed as reduction visual scoring of virus-induced cytopathogenicity after 4 days; format: functional, organism-based; conditions: 96 h; method in brief: as §3
[8] = test system: Human alphaherpesvirus 2; assay: Antiviral activity against HSV2 G infected in HEL cells assessed as inhibition of virus-induced cytopathogenicity after 4 days; format: functional, organism-based; conditions: Human alphaherpesvirus 2, strain G, 96 h; method in brief: as §2
[9] = test system: Human immunodeficiency virus 2; assay: Antiviral activity against HIV2 infected in human CEM cells assessed as inhibition of virus-induced cytopathic effect after 4 days; format: functional, organism-based; conditions: Human immunodeficiency virus 2, CCRF-CEM, 96 h
Method in brief: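 CEM T-lymphocytes (~3 × 10^5 cells/ml) were infected with HIV-1 IIIB or HIV-2 ROD at ~100 CCID50, then immediately plated with a range of compound concentrations. Giant cell formation was scored microscopically after 4 days at 37 °C. Cytostatic activity was tested in parallel in uninfected CEM cells.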

[10] = Cytotoxicity against african green monkey Vero cells assessed as minimum compound concentration required to causes microscopically detectable alteration of normal cell morphology; format: cell-based; conditions: chlorocebus sabaeus
Method in brief: (§4)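 Confluent, non-proliferating cell cultures were exposed to the compounds. The endpoint was the minimum concentration producing a microscopically detectable alteration of normal cell morphology.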

[11] = test system: Vesicular stomatitis virus; assay: Antiviral activity against Vesicular stomatitis virus infected in HEL cells assessed as inhibition of virus-induced cytopathogenicity after 4 days; format: functional, organism-based; conditions: 96 h
Method in brief: (§5)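 Confluent HEL or HeLa monolayers infected with 100 CCID50 of virus in the presence of varying compound concentrations.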

[12] = test system: Mammalian orthoreovirus 1; assay: Antiviral activity against Reovirus-1 infected in african green monkey Vero cells assessed as inhibition of virus-induced cytopathogenicity after 4 days; format: functional, organism-based; conditions: Mammalian orthoreovirus 1, Vero, 96 h; method in brief: as §2
[13] = test system: Influenza A virus; assay: Antiviral activity against Influenza A virus H1N1 infected in MDCK cells assessed as inhibition of virus-induced cytopathogenicity after 4 days by colorimetric formazan-based MTS assay; format: functional, organism-based; conditions: 96 h
[14] = test system: Punta Toro virus; assay: Antiviral activity against Punta Toro virus infected in african green monkey Vero cells assessed as inhibition of virus-induced cytopathogenicity after 4 days; format: functional, organism-based; conditions: 96 h; method in brief: as §2
[15] = test system: Human alphaherpesvirus 3; assay: Antiviral activity against thymidine kinase-deficient […] infected in HEL cells assessed as reduction of virus plaque formation after 4 days; format: functional, organism-based; conditions: Human alphaherpesvirus 3, 07-1, HEL, 96 h
[16] = test system: Influenza A virus; assay: Antiviral activity against Influenza A virus H3N2 infected in MDCK cells assessed as inhibition of virus-induced cytopathogenicity after 4 days by colorimetric formazan-based MTS assay; format: functional, organism-based; conditions: 96 h
[17] = test system: Coxsackievirus B4; assay: Antiviral activity against Coxsackie virus B4 infected in human HeLa cells assessed as inhibition of virus-induced cytopathogenicity after 4 days; format: functional, organism-based; conditions: Enterovirus B, 96 h; method in brief: as §2
[18] = test system: Feline infectious peritonitis virus; assay: Antiviral activity against FIPV infected in cat CRFK cells assessed as inhibition of virus-induced cytopathic effect after 4 days by colorimetric formazan-based MTS assay; format: functional, cell-based; conditions: Alphacoronavirus 1, CRFK, 96 h
[19] = test system: Nucleic Acid; assay: Binding affinity to calf thymus DNA after 5 mins by spectrofluorometric analysis; format: nucleic-acid assay; conditions: Bos taurus
Method in brief: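 Steady-state fluorescence titration at ambient temperature: compound held at 30 μM while DNA was varied (0.3–70 μM), working solutions diluted in methanol. Excitation 320 nm, emission 380 nm, slit 5 nm. Log K was calculated from quenching of the 380 nm emission.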

[20] = test system: HeLa; assay: Cytotoxicity against human HeLa cells assessed as cell viability by colorimetric formazan-based MTS assay
[21] = test system: Plasmodium falciparum; assay: Resistant factor, ratio of IC50 for chloroquine-resistant Plasmodium falciparum K1 to IC50 for chloroquine-sensitive Plasmodium falciparum 3D7; format: functional
Method in brief: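 Resistance factor computed as IC50 against K1 divided by IC50 against 3D7, both from the [3H]hypoxanthine incorporation assay.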

[22] = test system: Human respirovirus 3; assay: Antiviral activity against Parainfluenza-3 virus infected in african green monkey Vero cells assessed as inhibition of virus-induced cytopathogenicity after 4 days; format: functional, organism-based; conditions: Human respirovirus 3, Vero, 96 h; method in brief: as §2
[23] = Cytotoxicity against human HeLa cells assessed as minimum compound concentration required to causes microscopically detectable alteration of normal cell morphology; format: cell-based; method in brief: as §4
[24] = test system: Human betaherpesvirus 5; assay: Antiviral activity against Cytomegalovirus AD-169 infected in HEL cells assessed as inhibition of virus plaque formation after 4 days; format: functional, organism-based; conditions: Human betaherpesvirus 5, AD169, HEL, 96 h
[25] = test system: Vesicular stomatitis virus; assay: Antiviral activity against Vesicular stomatitis virus infected in HeLa cells assessed as inhibition of virus-induced cytopathogenicity after 4 days; format: functional, organism-based; conditions: 96 h; method in brief: as §5
[26] = test system: MDCK; assay: Cytotoxicity against MDCK cells assessed as cell viability by colorimetric formazan-based MTS assay; parameters: species or system Canis lupus familiaris; conditions: dog, mdck
Method in brief: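 Cytotoxicity on MDCK cells; 50% cytotoxic concentration from cell viability measured by colorimetric formazan-based MTS assay.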

[27] = test system: Human betaherpesvirus 5; assay: Antiviral activity against Human cytomegalovirus Davis infected in HEL cells assessed as inhibition of virus plaque formation after 4 days; format: functional, organism-based; conditions: Human betaherpesvirus 5, Davis, 96 h
[28] = test system: Nucleic Acid; assay: Binding affinity to calf thymus DNA assessed as change in melting temperature; format: nucleic-acid assay; conditions: Bos taurus; method in brief: as §1
[29] = Selectivity index, ratio of CC50 for MDCK cells to IC50 for chloroquine-resistant Plasmodium falciparum K1; format: functional
Method in brief: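 Selectivity index computed as MTS-based CC50 on MDCK cells divided by IC50 against P. falciparum K1.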

[30] = test system: Plasmodium falciparum; assay: Antiplasmodial activity chloroquine-sensitive Plasmodium falciparum 3D7 infected in human A+ erythrocytes assessed as inhibition of [3H]-hypoxanthine incorporation after 24 hrs by scintillation counting; format: functional, organism-based
[31] = test system: mu-oxodimeric heme; assay: Binding affinity to mu-oxo heme in HEPES buffer at pH 5.8 by UV-visible spectrophotometry analysis

SMILES	inhibition [1]	Tm [2]	EC50 [3]	CC50 [4]	EC50 [5]	IC50 [6]	EC50 [7]	EC50 [8]	EC50 [9]	MCC [10]	EC50 [11]	EC50 [12]	EC50 [13]	EC50 [14]	EC50 [15]	EC50 [16]	EC50 [17]	EC50 [18]	log Ks [19]	CC50 [20]	also measured
Cc1nc(NCCCCNc2ccnc3cc(Cl)ccc23)nc(-c2ccccc2[N+](=O)[O-])c1C(=O)OC(C)C	100%	62.5 °C	> 20 µM	27.2 µM	> 0.8 µM	0.0036 µM	> 0.8 µM	> 4 µM	> 2 µM	100 µM	> 4 µM	> 20 µM	> 0.8 µM	> 20 µM	> 4 µM	> 0.8 µM	> 20 µM	> 20 µM	3.39	4.4 µM	Ratio IC50 [21]: 0.2; EC50 [22]: > 20 µM; MCC [23]: 100 µM; EC50 [24]: > 4 µM; EC50 [25]: > 20 µM; CC50 [26]: 2.3 µM; EC50 [27]: > 4 µM; ΔTm [28]: 2.5 °C; Ratio CC50/IC50 [29]: 638; IC50 [30]: 0.0182 µM; log Ks [31]: 6.31
CCOC(=O)c1c(C)nc(NCCCCNc2ccnc3cc(Cl)ccc23)nc1-c1ccccc1	100%	63 °C	> 100 µM	13.9 µM	> 0.16 µM	0.0261 µM	> 0.16 µM	> 100 µM	> 2 µM	> 100 µM	> 100 µM	> 100 µM	> 0.16 µM	> 100 µM	> 20 µM	> 0.16 µM	> 100 µM	> 4 µM	4.67	1.84 µM	Ratio IC50 [21]: 0.129; EC50 [22]: > 100 µM; MCC [23]: > 100 µM; EC50 [24]: 2 µM; EC50 [25]: > 100 µM; CC50 [26]: 0.9 µM; EC50 [27]: 1.46 µM; ΔTm [28]: 3 °C; Ratio CC50/IC50 [29]: 34.41; IC50 [30]: 0.202 µM; log Ks [31]: 6.09
